Reference: ChEMBL document CHEMBL5674880 (PLoS One, 2018)
Values belong to the compound of their own block, whether it stands above or below them.

Legend:
647-V = experiment: Antiproliferative activity against human 647-V cells after 10 days; type: functional, cell-based; conditions: 240 h
Method in brief: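 Tested in the Eurofins Oncopanel of about 240 cancer cell lines, all mycoplasma-negative and STR-verified. Cells were exposed to compound for 10 days in 2D culture, and a proliferative IC50 was derived from the concentration series. The highest concentration tested was 10 μM in the SMYD2 inhibitor screen and 25 μM in the SMYD3 inhibitor screen. Values are means of three biological replicates.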

A673 = experiment: Antiproliferative activity against human A673 cells after 10 days; type: functional, cell-based; conditions: A673, 240 h
Method in brief: (§1)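 Tested as part of a 240-line cancer cell panel (Eurofins Oncopanel); all lines were mycoplasma-negative and STR-verified. Cells were exposed to a compound concentration series in 2D culture for 10 days. The highest concentration was 10 μM or 25 μM, depending on the inhibitor. Antiproliferative IC50 was derived from the mean of three biological replicates.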

AN3-CA = experiment: Antiproliferative activity against human AN3-CA cells after 10 days; type: functional, cell-based; conditions: 240 h; method in brief: as §1
AU565 = experiment: Antiproliferative activity against human AU565 cells after 10 days; type: functional, cell-based; conditions: AU565, 240 h; method in brief: as §1
BPH-1 = experiment: Antiproliferative activity against human BPH-1 cells after 10 days; type: functional, cell-based; conditions: BPH-1, 240 h; method in brief: as §1
BT-20 = experiment: Antiproliferative activity against human BT-20 cells after 10 days; type: functional, cell-based; conditions: BT-20, 240 h; method in brief: as §1
BV-173 = experiment: Antiproliferative activity against human BV-173 cells after 10 days; type: functional, cell-based; conditions: BV-173, 240 h; method in brief: as §1
CAKI-2 = experiment: Antiproliferative activity against human CAKI-2 cells after 10 days; type: functional, cell-based; conditions: CAKI-2, 240 h; method in brief: as §1
Capan-2 = experiment: Antiproliferative activity against human Capan2 cells after 10 days; type: functional, cell-based; conditions: Capan-2, 240 h
Method in brief: (§2)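 10-day 2D proliferation screen of a broad cancer cell panel (about 240 lines, Eurofins Oncopanel). All lines were mycoplasma negative and STR verified. Compounds were dosed up to a top concentration of 10 μM or 25 μM, depending on the inhibitor. Anti-proliferative IC50 values are the average of three biological replicates.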

[1] = Antiproliferative activity against human CML-T1 cells after 10 days; type: functional, cell-based; conditions: CML-T1, 240 h; method in brief: as §1
COLO-320-HSR = experiment: Antiproliferative activity against human COLO 320HSR cells after 10 days; type: functional, cell-based; conditions: 240 h; method in brief: as §1
DLD-1 = experiment: Antiproliferative activity against human DLD-1 cells after 10 days; type: functional, cell-based; conditions: DLD-1, 240 h; method in brief: as §2
FaDu = experiment: Antiproliferative activity against human FaDu cells after 10 days; type: functional, cell-based; conditions: 240 h; method in brief: as §2
HCT-116 = experiment: Antiproliferative activity against human HCT-116 cells after 10 days; type: functional, cell-based; conditions: HCT-116, 240 h; method in brief: as §2
HCT-8 = experiment: Antiproliferative activity against human HCT-8 cells after 10 days; type: functional, cell-based; conditions: HCT-8, 240 h; method in brief: as §2
HEL 92.1.7 = experiment: Antiproliferative activity against human HEL 92.1.7 cells after 10 days; type: functional, cell-based; conditions: HEL 92.1.7, 240 h; method in brief: as §2
Hs-578T = experiment: Antiproliferative activity against human Hs 578T cells after 10 days; type: functional, cell-based; conditions: 240 h; method in brief: as §2
Hs746T = experiment: Antiproliferative activity against human Hs746T cells after 10 days; type: functional, cell-based; conditions: 240 h; method in brief: as §2
HT = experiment: Antiproliferative activity against human HT cells after 10 days; type: functional, cell-based; conditions: 240 h; method in brief: as §2
J-RT3-T3-5 = experiment: Antiproliferative activity against human J-RT3-T3-5 cells after 10 days; type: functional, cell-based; conditions: J-RT3-T3-5, 240 h
Method in brief: (§3)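 Broad cancer cell line panel (Eurofins Oncopanel, about 240 lines; mycoplasma negative, STR verified) grown in 2D culture and exposed to compound in a 10-day proliferation assay. The top concentration was 10 μM for the SMYD2 inhibitor series and 25 μM for the SMYD3 inhibitor. The proliferative IC50 is taken from concentration-response data, each value the mean of three biological replicates.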

[2] = Antiproliferative activity against human KHOS-240S cells after 10 days; type: functional, cell-based; conditions: 240 h; method in brief: as §3
L-428 = experiment: Antiproliferative activity against human L-428 cells after 10 days; type: functional, cell-based; conditions: L-428, 240 h; method in brief: as §3
LNCaP = experiment: Antiproliferative activity against human LNCaP cells after 10 days; type: functional, cell-based; conditions: 240 h; method in brief: as §3
MHH-PREB-1 = experiment: Antiproliferative activity against human MHH-PREB-1 cells after 10 days; type: functional, cell-based; conditions: MHH-PREB-1, 240 h; method in brief: as §3
NCI-H508 = experiment: Antiproliferative activity against human NCI-H508 cells after 10 days; type: functional, cell-based; conditions: NCI-H508, 240 h; method in brief: as §3
NCI-H596 = experiment: Antiproliferative activity against human NCI-H596 cells after 10 days; type: functional, cell-based; conditions: NCI-H596, 240 h; method in brief: as §3
NCI-H747 = experiment: Antiproliferative activity against human NCI-H747 cells after 10 days; type: functional, cell-based; conditions: NCI-H747, 240 h; method in brief: as §3
[3] = Antiproliferative activity against human OCUG-1 cells after 10 days; type: functional, cell-based; conditions: OCUG-1, 240 h; method in brief: as §3
PANC-1 = experiment: Antiproliferative activity against human PANC-1 cells after 10 days; type: functional, cell-based; conditions: PANC-1, 240 h; method in brief: as §3
RD = experiment: Antiproliferative activity against human RD cells after 10 days; type: functional, cell-based; conditions: 240 h; method in brief: as §3
RPMI-8226 = experiment: Antiproliferative activity against human RPMI-8226 cells after 10 days; type: functional, cell-based; conditions: RPMI-8226, 240 h
SCaBER = experiment: Antiproliferative activity against human SCaBER cells after 10 days; type: functional, cell-based; conditions: 240 h
SJRH30 = experiment: Antiproliferative activity against human SJRH30 cells after 10 days; type: functional, cell-based; conditions: SJRH30, 240 h
SJSA-1 = experiment: Antiproliferative activity against human SJSA-1 cells after 10 days; type: functional, cell-based; conditions: SJSA-1, 240 h
SK-MES-1 = experiment: Antiproliferative activity against human SK-MES-1 cells after 10 days; type: functional, cell-based; conditions: SK-MES-1, 240 h
SK-NEP-1 = experiment: Antiproliferative activity against human SK-NEP-1 cells after 10 days; type: functional, cell-based; conditions: SK-NEP-1, 240 h
SNB-19 = experiment: Antiproliferative activity against human SNB-19 cells after 10 days; type: functional, cell-based; conditions: SNB-19, 240 h
SNU-5 = experiment: Antiproliferative activity against human SNU-5 cells after 10 days; type: functional, cell-based; conditions: SNU-5, 240 h
SW1353 = experiment: Antiproliferative activity against human SW1353 cells after 10 days; type: functional, cell-based; conditions: SW1353, 240 h
SW1417 = experiment: Antiproliferative activity against human SW1417 cells after 10 days; type: functional, cell-based; conditions: SW1417, 240 h
SW1463 = experiment: Antiproliferative activity against human SW1463 cells after 10 days; type: functional, cell-based; conditions: SW1463, 240 h
[4] = Antiproliferative activity against human SW579 cells after 10 days; type: functional, cell-based; conditions: SW579, 240 h
SW837 = experiment: Antiproliferative activity against human SW837 cells after 10 days; type: functional, cell-based; conditions: SW837, 240 h
SW 954 = experiment: Antiproliferative activity against human SW 954 cells after 10 days; type: functional, cell-based; conditions: SW 954, 240 h
THP-1 = experiment: Antiproliferative activity against human THP-1 cells after 10 days; type: functional, cell-based; conditions: THP-1, 240 h
U-266 = experiment: Antiproliferative activity against human U266B1 cells after 10 days; type: functional, cell-based; conditions: U-266, 240 h
U-87 MG = experiment: Antiproliferative activity against human U-87MG cells after 10 days; type: functional, cell-based, U-87MG ATCC; conditions: 240 h
UMUC3 = experiment: Antiproliferative activity against human UM-UC-3 cells after 10 days; type: functional, cell-based; conditions: UMUC3, 240 h

- IC50 (BT-20): 3.35 µM
- IC50 (COLO-320-HSR): 2.74 µM
- IC50 (DLD-1): 3.4 µM
- IC50 (HCT-116): 2.66 µM
- IC50 (HCT-8): 2.52 µM
- IC50 (LNCaP): 3.44 µM
- IC50 (NCI-H508): 3.09 µM
- IC50 (NCI-H596): 2.95 µM
- IC50 (NCI-H747): 2.32 µM
- IC50 (PANC-1): 2.87 µM
- IC50 (RPMI-8226): 1.56 µM
- IC50 (SJSA-1): 1.47 µM
- IC50 (SK-MES-1): 1.18 µM
- IC50 (SK-NEP-1): 3.18 µM
- IC50 (SNU-5): 3.32 µM
- IC50 (SW1353): 2.98 µM
- IC50 (SW1417): 3.23 µM
- IC50 (SW1463): 3.06 µM
- IC50 (SW837): 3.69 µM
- IC50 (THP-1): 2.86 µM
- IC50 (U-87 MG): 2.85 µM
SMILES: Cc1cn(CCN2CCN(c3ccccc3-c3cc(C#N)cc(C(=O)NCCCN4CCCC4)c3)CC2)c2ccccc12
- IC50 (647-V): 1.48 µM
- IC50 (A673): 2.03 µM
- IC50 (AN3-CA): 2.42 µM
- IC50 (AU565): 1.25 µM
- IC50 (BPH-1): 3.49 µM
- IC50 (BV-173): 1.33 µM
- IC50 (CAKI-2): 1.22 µM
- IC50 (Capan-2): 1.57 µM
- IC50 [1]: 1.1 µM
- IC50 (FaDu): 2.36 µM
- IC50 (HEL 92.1.7): 3.53 µM
- IC50 (Hs-578T): 6.14 µM
- IC50 (Hs746T): 4.29 µM
- IC50 (HT): 1.93 µM
- IC50 (J-RT3-T3-5): 1.18 µM
- IC50 [2]: 1.31 µM
- IC50 (L-428): 1.49 µM
- IC50 (MHH-PREB-1): 1.06 µM
- IC50 [3]: 2.34 µM
- IC50 (RD): 0.954 µM
- IC50 (SCaBER): 1.5 µM
- IC50 (SJRH30): 1.23 µM
- IC50 (SNB-19): 2.52 µM
- IC50 [4]: 2.98 µM
- IC50 (SW 954): 4.07 µM
- IC50 (U-266): 1.26 µM
- IC50 (UMUC3): 2.91 µM

- IC50 (BT-20): > 10 µM
- IC50 (COLO-320-HSR): > 10 µM
- IC50 (DLD-1): > 10 µM
- IC50 (HCT-116): > 10 µM
- IC50 (HCT-8): > 10 µM
- IC50 (LNCaP): > 10 µM
- IC50 (NCI-H508): > 10 µM
- IC50 (NCI-H596): > 10 µM
- IC50 (NCI-H747): > 10 µM
- IC50 (PANC-1): > 10 µM
- IC50 (RPMI-8226): > 10 µM
- IC50 (SJSA-1): > 10 µM
- IC50 (SK-MES-1): > 10 µM
- IC50 (SK-NEP-1): > 10 µM
- IC50 (SNU-5): > 10 µM
- IC50 (SW1353): > 10 µM
- IC50 (SW1417): > 10 µM
- IC50 (SW1463): > 10 µM
- IC50 (SW837): > 10 µM
- IC50 (THP-1): > 10 µM
- IC50 (U-87 MG): > 10 µM
SMILES: O=C(NC1CN(Cc2cnn(Cc3ccccc3)c2)C1)c1cn(C2CC2)nn1
- IC50 (647-V): > 10 µM
- IC50 (A673): > 10 µM
- IC50 (AN3-CA): > 10 µM
- IC50 (AU565): > 10 µM
- IC50 (BPH-1): > 10 µM
- IC50 (BV-173): > 10 µM
- IC50 (CAKI-2): > 10 µM
- IC50 (Capan-2): > 10 µM
- IC50 [1]: > 10 µM
- IC50 (FaDu): > 10 µM
- IC50 (HEL 92.1.7): > 10 µM
- IC50 (Hs-578T): > 10 µM
- IC50 (Hs746T): > 10 µM
- IC50 (HT): > 10 µM
- IC50 (J-RT3-T3-5): 0.003 µM
- IC50 [2]: > 10 µM
- IC50 (L-428): 2.61 µM
- IC50 (MHH-PREB-1): > 10 µM
- IC50 [3]: > 10 µM
- IC50 (RD): > 10 µM
- IC50 (SCaBER): > 10 µM
- IC50 (SJRH30): > 10 µM
- IC50 (SNB-19): > 10 µM
- IC50 [4]: > 10 µM
- IC50 (SW 954): > 10 µM
- IC50 (U-266): > 10 µM
- IC50 (UMUC3): > 10 µM
